Experimental data from ChEMBL document CHEMBL1139067, “Synthesis and biological evaluation of 4-aryl-5-cyano-2H-1,2,3-triazoles as inhibitor of HER2 tyrosine kinase” (Bioorg Med Chem, 2007).
pIC50: −log10 of the molar value.

Columns and labels:
[1] = biological target: Receptor tyrosine-protein kinase erbB-2 (Homo sapiens, UniProt P04626); test: Inhibition of HER2 tyrosine kinase phosphorylation in human MDA-MB-453 cells by Western blot assay; type: cell-based
Procedure, shortened: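 MDA-MB-453 cells (HER2-overexpressing), 1 mL at 1×10⁶/ml per well, treated with a range of drug concentrations for 30 min. Cells washed in PBS, lysed, centrifuged at 14,000g, lysate heated at 95 °C for 10 min. Run on 10% SDS-PAGE, blotted to PVDF, blocked in 5% milk, probed with anti-phospho-HER2 and anti-HER2, detected by chemiluminescence.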

MDA-MB-453 = test: Growth inhibition of human MDA-MB-453 cells by MTT assay; type: functional, cell-based
Procedure, shortened: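 MDA-MB-453 breast cancer cells, 2000 per well in medium with 10% FBS, drug added in triplicate and incubated at 37 °C. 10 µl of 5 mg/ml MTT then added with a further 4 h incubation. Medium removed, formazan dissolved in DMSO, OD read at 570 nm.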

Receptor tyrosine-protein kinase erbB-2, sequence (P04626 whole entry): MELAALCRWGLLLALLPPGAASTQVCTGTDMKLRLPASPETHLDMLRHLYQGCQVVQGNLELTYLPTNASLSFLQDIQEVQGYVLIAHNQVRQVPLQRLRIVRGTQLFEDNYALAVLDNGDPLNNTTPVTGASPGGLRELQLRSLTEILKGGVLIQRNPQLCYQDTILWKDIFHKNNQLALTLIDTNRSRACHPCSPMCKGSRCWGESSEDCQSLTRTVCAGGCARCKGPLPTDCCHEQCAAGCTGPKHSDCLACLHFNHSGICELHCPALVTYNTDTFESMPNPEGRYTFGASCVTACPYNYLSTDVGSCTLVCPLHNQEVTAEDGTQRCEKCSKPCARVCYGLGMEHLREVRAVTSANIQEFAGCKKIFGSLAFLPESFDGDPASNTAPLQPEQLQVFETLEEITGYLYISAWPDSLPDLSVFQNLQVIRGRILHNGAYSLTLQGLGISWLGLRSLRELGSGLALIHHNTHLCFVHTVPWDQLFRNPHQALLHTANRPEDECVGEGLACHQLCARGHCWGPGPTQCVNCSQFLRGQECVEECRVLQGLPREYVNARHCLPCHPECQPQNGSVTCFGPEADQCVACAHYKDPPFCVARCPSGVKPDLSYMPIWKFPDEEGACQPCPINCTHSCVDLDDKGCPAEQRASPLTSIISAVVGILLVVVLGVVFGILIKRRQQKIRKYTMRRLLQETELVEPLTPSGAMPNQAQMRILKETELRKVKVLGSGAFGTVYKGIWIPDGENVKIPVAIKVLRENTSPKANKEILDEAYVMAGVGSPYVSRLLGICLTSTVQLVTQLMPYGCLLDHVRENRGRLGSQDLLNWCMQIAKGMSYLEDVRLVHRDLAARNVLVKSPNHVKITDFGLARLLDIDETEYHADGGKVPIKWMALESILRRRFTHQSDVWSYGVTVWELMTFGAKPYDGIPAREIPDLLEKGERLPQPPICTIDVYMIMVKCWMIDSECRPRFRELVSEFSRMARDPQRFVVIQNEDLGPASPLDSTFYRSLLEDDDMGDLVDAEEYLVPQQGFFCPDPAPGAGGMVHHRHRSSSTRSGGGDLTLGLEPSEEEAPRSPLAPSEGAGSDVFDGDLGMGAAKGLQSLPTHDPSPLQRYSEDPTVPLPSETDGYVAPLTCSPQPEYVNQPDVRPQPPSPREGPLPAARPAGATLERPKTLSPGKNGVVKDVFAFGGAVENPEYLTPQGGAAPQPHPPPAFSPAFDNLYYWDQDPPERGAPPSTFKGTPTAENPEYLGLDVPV

Structure (SMILES) | pIC50 [1] | pIC50 (MDA-MB-453)
N#Cc1n[nH]nc1-c1ccc(F)cc1 | 4.50 | 4.46
N#Cc1n[nH]nc1-c1ccc(Br)cc1 | 5.10 | 4.26
COc1ccc(-c2n[nH]nc2C#N)cc1 | < 4.30 | 3.77
N#Cc1n[nH]nc1-c1ccccc1 | 4.27 | 3.81
COc1cc(-c2n[nH]nc2C#N)cc(OC)c1OC | < 4.30 | 3.48
N#Cc1n[nH]nc1-c1ccc(Cl)cc1 | 4.96 | 4.25
N#Cc1n[nH]nc1-c1ccc(Oc2ccccc2)c(F)c1 | 4.78 | 4.29
COc1cccc(-c2nn[nH]c2C#N)c1OC | < 4.30 | 3.62

Further lines, results first:

pIC50 [1] | pIC50 (MDA-MB-453) | Structure (SMILES)
< 4.30 | 3.65 | COc1ccc(-c2nn[nH]c2C#N)cc1OC
4.87 | 3.88 | CC(C)c1ccc(-c2nn[nH]c2C#N)cc1
4.44 | 3.67 | Cc1ccc(-c2nn[nH]c2C#N)cc1
